KCNQ1 pot: potentiators or activators of human KCNQ1 potassium channel; CHO-K1 KCNQ1, thallium flux FluxOR fluorescence; hits give high values; B-score at 10 µM; 310,000 compounds, 0.35% hits; AID 2648;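 active means fluorescence ratio B-score, a plate-corrected score, at least three library SD, with initial intensity B-score within 5 SD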
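Medium – assay buffer, equal DMSO in all wells · Material – CHO-K1 cell line with stable KCNQ1 potassium channel expression · Signal – kinetic FluxOR thallium fluorescence, 10-s 1-Hz baseline, 110-s post-stimulus read · Compound – single concentration per compound, DMSO matched to controls · Schedule – 37 °C overnight plating, 90-min dark dye load, 20-min compound pretreatment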
KCNK9 block: inhibitors of human KCNK9 two-pore domain potassium channel; 310,000 compounds, 1.2% hits; HEK293 KCNK9, FluxOR thallium flux fluorescence; hits give low values; B-score at 10 µM; Q9NPC2;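 active means ratio B-score over 3 SD below the library mean, with starting fluorescence within 5 SD of its mean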;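 further: negative B-score means less thallium flux so channel inhibition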
Target sequence (Q9NPC2 whole entry, looked up, the tested form may be a part): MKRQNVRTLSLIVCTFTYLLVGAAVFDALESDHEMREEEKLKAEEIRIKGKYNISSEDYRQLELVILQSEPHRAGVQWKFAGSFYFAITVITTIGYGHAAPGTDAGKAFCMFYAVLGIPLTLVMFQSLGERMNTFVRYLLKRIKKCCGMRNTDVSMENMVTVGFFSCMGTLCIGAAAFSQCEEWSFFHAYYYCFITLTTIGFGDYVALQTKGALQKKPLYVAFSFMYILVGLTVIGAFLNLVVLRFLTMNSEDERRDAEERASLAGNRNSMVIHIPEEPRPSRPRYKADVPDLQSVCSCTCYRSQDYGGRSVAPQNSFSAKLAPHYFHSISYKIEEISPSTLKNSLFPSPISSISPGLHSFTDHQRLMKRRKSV
KCNK3 inh: human KCNK3 channel inhibition, primary screen; 340,000 compounds, 0.84% hits; O14649; B-score at 10 µM; CHO-KCNK3 thallium flux, FluxOR fluorescence; hits give low values;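 active means B-score under library mean minus 4 SD, starting fluorescence ratio at most library mean plus 5 SD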;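 further: more negative B-score means stronger inhibition of thallium flux through KCNK3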
hERG rescue: compounds protecting human hERG from proarrhythmic drug block | Q12809 | 310,000 compounds, 0.51% hits | activation (rescue from dofetilide block), less the hit threshold, % at 10 µM | CHO-hERG, FluxOR thallium flux, dofetilide IC70 present;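 active means activation above the mean of controls blocked by dofetilide plus 5 SD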;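 further: thallium influx through hERG after potassium depolarization seen as dye fluorescence rise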
Kir21 block: blocks the mouse Kir2.1 inward-rectifier potassium channel; AID 1672; HEK293-Kir2.1, FluxOR thallium flux fluorescence; hits give low values; B-score at 10 µM; 310,000 compounds, 0.85% hits;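 active means fluorescence ratio B-score at or below minus 3 SD of library scores, with starting-brightness B-score within 2 SD, cut at about -4.2 in these data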;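 further: channel flux triggered by added potassium and thallium sulfate stimulus; B-score of peak minus minimum fluorescence over baseline after thallium stimulus; more negative B-score means stronger Kir2.1 block with less thallium influx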
KCNQ1 block: blocks the human KCNQ1 potassium channel; AID 2642; CHO-K1 KCNQ1, FluxOR thallium flux fluorescence; hits give high values; B-score at 10 µM; P51787; 310,000 compounds, 1.3% hits;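 active means compounds whose thallium flux B-score, printed positive for inhibition, exceeds three library SD while starting fluorescence stays within three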;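 further: channel opened by potassium depolarization with thallium stimulus after 20 min compound exposure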
KCNK3 confirm: human KCNK3 channel inhibition, confirmation assay; AID 651638; 2,400 compounds, 99% hits; ratio percent of control, % at 10 µM; CHO-KCNK3 thallium flux, FluxOR fluorescence; 0% buffer, 100% carvedilol maximal block; shares compounds with KCNK3 inh;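 active means ratio percent of control, averaged over triplicates, above buffer control mean plus 5 SD, cut at about 64% in these data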;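 further: ratio is the fluorescence rise from min to max over baseline after thallium stimulus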
KCNK3 uninduced: activity in cells without induced KCNK3 expression; shares compounds with KCNK3 inh; non-induced KCNK3 parental cells, FluxOR thallium flux; hits give low values; thallium flux ratio (lower = more inhibition) at 10 µM; 2,400 compounds, 40% hits; AID 651747;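 active means thallium flux ratio, averaged over three wells, more than 5 SD below the buffer control mean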;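 further: host cells are CHO cells without KCNK3 induction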
A number is an active result. Only some compounds are listed: those with a hit (about 3.7% of all), similar ones and a draw of the others.

What do the screens show for `O=S(=O)(c1ccccc1)N1CCN(c2ccnc3cc(Cl)ccc23)CC1`?
KCNQ1 pot: inactive; KCNK9 block: inactive; KCNK3 inh: -9.25; hERG rescue: inactive; Kir21 block: inactive; KCNQ1 block: inactive; KCNK3 confirm: 98.0; KCNK3 uninduced: inactive

How did CCn1cnc2scc(-c3ccccc3)c2c1=O do in these assays?
KCNQ1 pot: inactive; KCNK9 block: inactive; KCNK3 inh: inactive; hERG rescue: inactive; Kir21 block: inactive; KCNQ1 block: inactive

What do the screens show for `COc1cc(C(=O)Nc2ccc3c(c2)ncn3C(C)(C)C)cc(OC)c1OC`?
KCNQ1 pot: inactive; KCNK9 block: inactive; KCNK3 inh: -9.28; hERG rescue: inactive; Kir21 block: inactive; KCNQ1 block: inactive; KCNK3 confirm: 75.0; KCNK3 uninduced: inactive

How did CCC1CCCCN1S(=O)(=O)c1ccc(NC(=O)c2nc(S(C)(=O)=O)ncc2Cl)cc1 (stereo unspecified) do in these assays?
KCNQ1 pot: inactive; KCNK9 block: inactive; KCNK3 inh: -11.1; hERG rescue: inactive; Kir21 block: inactive; KCNQ1 block: inactive; KCNK3 confirm: 113.7; KCNK3 uninduced: 0.135

Results for CC(=O)N1C(=O)CC(C)N(C(C)=O)c2ccc([N+](=O)[O-])cc21 (stereo unspecified) ?
KCNQ1 pot: inactive; KCNK9 block: inactive; KCNK3 inh: inactive; hERG rescue: inactive; Kir21 block: inactive; KCNQ1 block: inactive

How did CCCn1c(=O)c(C(=O)NCc2ccncc2)c(O)c2ccccc21 do in these assays?
KCNQ1 pot: inactive; KCNK9 block: inactive; KCNK3 inh: inactive; hERG rescue: inactive; Kir21 block: inactive; KCNQ1 block: inactive

What do the screens show for `C=CCn1c(SCC(=O)c2cccs2)nc2sc(C)c(C)c2c1=O`?
KCNQ1 pot: inactive; KCNK9 block: inactive; KCNK3 inh: -9.5; hERG rescue: inactive; Kir21 block: inactive; KCNQ1 block: inactive; KCNK3 confirm: 115; KCNK3 uninduced: 0.15

Results for COCCNC(=O)/C(C#N)=C/c1cc(C(C)C)c(OC)cc1C ?
KCNQ1 pot: inactive; KCNK9 block: inactive; KCNK3 inh: inactive; hERG rescue: inactive; Kir21 block: inactive; KCNQ1 block: inactive

What do the screens show for `Cn1cccc1C1C=C(c2ccc(C(C)(C)C)cc2)Nc2ncnn21` (stereo unspecified)?
KCNQ1 pot: inactive; KCNK9 block: inactive; KCNK3 inh: -9.1; hERG rescue: inactive; Kir21 block: inactive; KCNQ1 block: inactive; KCNK3 confirm: 111; KCNK3 uninduced: inactive

Results for CCCCc1c(C)c2ccc(OC)c(/C(C)=N\O)c2oc1=O ?
KCNQ1 pot: inactive; KCNK9 block: inactive; KCNK3 inh: inactive; hERG rescue: inactive; Kir21 block: inactive; KCNQ1 block: inactive

How did CN(/N=C/c1ccc(N(C)C)cc1)C1=NS(=O)(=O)c2ccccc21 do in these assays?
KCNQ1 pot: inactive; KCNK9 block: inactive; KCNK3 inh: inactive; hERG rescue: inactive; Kir21 block: inactive; KCNQ1 block: inactive

How did CCOc1ccccc1C(=O)N(CN1CCCC1=O)c1cccc(Cl)c1 do in these assays?
KCNQ1 pot: inactive; KCNK9 block: inactive; KCNK3 inh: inactive; hERG rescue: inactive; Kir21 block: inactive; KCNQ1 block: inactive

What do the screens show for `Cc1cccc(C(=O)Nc2cc(NC(=O)c3cccs3)ccc2C)c1`?
KCNQ1 pot: inactive; KCNK9 block: inactive; KCNK3 inh: -9.7; hERG rescue: inactive; Kir21 block: inactive; KCNQ1 block: inactive; KCNK3 confirm: 112; KCNK3 uninduced: inactive

How did CCC/C(O)=C1\C(=O)CCCC1=NCCc1ccc(OCC)c(OCC)c1 do in these assays?
KCNQ1 pot: inactive; KCNK9 block: inactive; KCNK3 inh: -9.17; hERG rescue: inactive; Kir21 block: inactive; KCNQ1 block: inactive; KCNK3 confirm: 117.0; KCNK3 uninduced: inactive

What do the screens show for `COc1ccc2c(/C=C/c3cc[n+](C)cc3)c[nH]c2c1`?
KCNQ1 pot: inactive; KCNK9 block: inactive; KCNK3 inh: inactive; hERG rescue: inactive; Kir21 block: inactive; KCNQ1 block: inactive

What do the screens show for `CC(C)c1ccc(S(=O)(=O)Nc2ccc3c(c2)OCO3)cc1`?
KCNK3 inh: -11; KCNK3 confirm: 122; KCNK3 uninduced: inactive

How did O=[N+]([O-])c1c(C(Cl)Cl)nn(-c2ccccc2)c1N1CCCC1 do in these assays?
KCNQ1 pot: inactive; KCNK9 block: inactive; KCNK3 inh: inactive; hERG rescue: inactive; Kir21 block: inactive; KCNQ1 block: inactive

How did CCN(CC)c1nc(-c2ccccc2)nc2ccccc12 do in these assays?
KCNQ1 pot: inactive; KCNK9 block: inactive; KCNK3 inh: -9.5; hERG rescue: inactive; Kir21 block: inactive; KCNQ1 block: inactive; KCNK3 confirm: 129; KCNK3 uninduced: inactive

How did CC(=O)OCC(=O)[C@@]12OC(C)(C)O[C@@H]1C[C@H]1[C@@H]3C[C@H](F)C4=CC(=O)C=C[C@]4(C)[C@@]3(F)[C@@H](O)C[C@@]12C do in these assays?
KCNQ1 pot: inactive; KCNK9 block: inactive; hERG rescue: inactive; Kir21 block: inactive; KCNQ1 block: inactive

How did Cc1ccc(NC(=O)CN(C)CC(=O)Nc2ccc(N3CCOCC3)cc2)c([N+](=O)[O-])c1 do in these assays?
KCNQ1 pot: inactive; KCNK9 block: inactive; KCNK3 inh: inactive; hERG rescue: inactive; Kir21 block: inactive; KCNQ1 block: inactive

What do the screens show for `O=C(c1ccc(-c2cccc([N+](=O)[O-])c2)o1)N1CCN(c2ccc([N+](=O)[O-])cc2)CC1`?
KCNK3 inh: inactive

What do the screens show for `COc1ccccc1N(C)S(=O)(=O)c1ccc(C(=O)Nc2cccc(Br)c2)cc1`?
KCNK3 inh: -12.4; KCNK3 confirm: 125.0; KCNK3 uninduced: inactive

Results for CC(=O)N1c2ccc(S(=O)(=O)N3CCCCC3)cc2CC1C(=O)Nc1cccc(C)c1 (stereo unspecified) ?
KCNQ1 pot: inactive; KCNK9 block: inactive; KCNK3 inh: -11; hERG rescue: inactive; Kir21 block: inactive; KCNQ1 block: inactive; KCNK3 confirm: 95; KCNK3 uninduced: inactive

How did CCOC(=O)c1cnc2ccc(OCC)cc2c1NCc1ccccc1OC do in these assays?
KCNQ1 pot: inactive; KCNK9 block: inactive; KCNK3 inh: inactive; hERG rescue: inactive; Kir21 block: inactive; KCNQ1 block: inactive

Results for COc1ccc(Cl)cc1NC(=O)CN(C)C(=O)c1sc2ccccc2c1Cl ?
KCNK3 inh: -12; KCNK3 confirm: 112; KCNK3 uninduced: inactive

What do the screens show for `COCC1CCCCN1Cc1cn[nH]c1-c1ccc2cc(OC)ccc2c1` (stereo unspecified)?
KCNQ1 pot: inactive; KCNK9 block: inactive; KCNK3 inh: inactive; hERG rescue: inactive; Kir21 block: inactive; KCNQ1 block: inactive
